{"source": "ChEMBL document CHEMBL1134771", "about": "“Synthesis and antimalarial activity of novel medium-sized 1,2,4,5-tetraoxacycloalkanes” (J Med Chem, 2001)", "key": {"FM3A": {"tested_on": "FM3A", "assay": "in vitro cytotoxicity against mouse mammary tumor in cell culture.", "assay_type": "functional, cell-based", "how_it_was_run": "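Mouse mammary tumor FM3A cells in culture, used as a mammalian cytotoxicity control; EC50 determined.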"}, "Plasmodium falciparum": {"tested_on": "Plasmodium falciparum", "assay": "In vitro antimalarial activity for Plasmodium falciparum", "assay_type": "functional, organism-based", "how_it_was_run": "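Chloroquine-sensitive P. falciparum FCR-3 strain cultured in vitro; EC50 determined.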"}, "[1]": {"assay": "Mean of EC50 value for FM3A cells/ mean of EC50 value for Plasmodium falciparum", "assay_type": "functional", "how_it_was_run": "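Selectivity is the mean EC50 against FM3A mouse mammary tumor cells divided by the mean EC50 against P. falciparum FCR-3.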"}, "Mus musculus [2]": {"tested_on": "Mus musculus", "assay": "in vivo antimalarial activity against Plasmodium berghei infected mice (Mus musculus) on intraperitoneal administration", "assay_type": "functional", "settings": "ip", "how_it_was_run": "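Mice infected with P. berghei NK 65. Compounds were prepared in olive oil at various concentrations and injected intraperitoneally into groups of five mice once daily on days 0–3, starting on the day of infection. Parasitemia was measured on day 4, and ED50/ED90 were calculated by the earlier protocol.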"}, "Mus musculus [3]": {"tested_on": "Mus musculus", "assay": "in vivo antimalarial activity against Plasmodium berghei infected mice (Mus musculus) on oral administration", "assay_type": "functional", "how_it_was_run": "(§1)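 Mice infected with P. berghei NK 65. Compounds were prepared in olive oil at various concentrations and given orally to groups of five mice once daily on days 0–3, starting on the day of infection. Parasitemia was read on day 4, and ED50/ED90 were derived by the earlier protocol.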"}, "Mus musculus [4]": {"tested_on": "Mus musculus", "assay": "In vivo antimalarial activity against Plasmodium berghei infected mice (Mus musculus) on oral administration", "assay_type": "functional", "how_it_was_run": "as §1"}}}
{"molecule": "C1CCCCCC2(CCCCC1)OOCCCCCCCCOO2", "values": [{"measurement": "EC50", "setting": "FM3A", "result": 29000, "unit": "nM"}, {"measurement": "EC50", "setting": "Plasmodium falciparum", "result": 1700, "unit": "nM"}, {"measurement": "Selectivity", "setting": "[1]", "result": 17}]}
{"molecule": "C1CCCCCC2(CCCCC1)OOCCCCCCOO2", "values": [{"measurement": "EC50", "setting": "FM3A", "result": 16000, "unit": "nM"}, {"measurement": "ED50", "setting": "Mus musculus [2]", "result": 160, "unit": "mg/kg"}, {"measurement": "ED90", "setting": "Mus musculus [2]", "result": "> 200", "unit": "mg/kg"}, {"measurement": "EC50", "setting": "Plasmodium falciparum", "result": 10, "unit": "nM"}, {"measurement": "Selectivity", "setting": "[1]", "result": 1600}]}
{"molecule": "CCCCCCC1(CCCCCC)OOCCCOO1", "values": [{"measurement": "EC50", "setting": "FM3A", "result": 19000, "unit": "nM"}, {"measurement": "ED50", "setting": "Mus musculus [2]", "result": 60, "unit": "mg/kg"}, {"measurement": "ED90", "setting": "Mus musculus [2]", "result": 91, "unit": "mg/kg"}, {"measurement": "EC50", "setting": "Plasmodium falciparum", "result": 200, "unit": "nM"}, {"measurement": "Selectivity", "setting": "[1]", "result": 95}]}
{"molecule": "C1COOC2(OOC1)C1CC3CC(C1)CC2C3", "values": [{"measurement": "EC50", "setting": "FM3A", "result": 58000, "unit": "nM"}, {"measurement": "ED50", "setting": "Mus musculus [2]", "result": 100, "unit": "mg/kg"}, {"measurement": "EC50", "setting": "Plasmodium falciparum", "result": 50, "unit": "nM"}, {"measurement": "Selectivity", "setting": "[1]", "result": 1160}]}
{"molecule": "CC(C)(C)C1CCC2(CC1)OOCCCOO2", "values": [{"measurement": "EC50", "setting": "FM3A", "result": 30000, "unit": "nM"}, {"measurement": "ED90", "setting": "Mus musculus [3]", "result": 84, "unit": "mg/kg"}, {"measurement": "ED50", "setting": "Mus musculus [2]", "result": 15, "unit": "mg/kg"}, {"measurement": "ED90", "setting": "Mus musculus [2]", "result": 30, "unit": "mg/kg"}, {"measurement": "EC50", "setting": "Plasmodium falciparum", "result": 3, "unit": "nM"}, {"measurement": "ED50", "setting": "Mus musculus [4]", "result": 52, "unit": "mg/kg"}, {"measurement": "Selectivity", "setting": "[1]", "result": 10000}]}
{"molecule": "C1CCCCCC2(CCCCC1)OOCCCCCOO2", "values": [{"measurement": "EC50", "setting": "FM3A", "result": 12000, "unit": "nM"}, {"measurement": "EC50", "setting": "Plasmodium falciparum", "result": 280, "unit": "nM"}, {"measurement": "Selectivity", "setting": "[1]", "result": 43}]}
{"molecule": "CCCCCC1(CCCCC)OOCCCOO1", "values": [{"measurement": "EC50", "setting": "FM3A", "result": 34000, "unit": "nM"}, {"measurement": "ED50", "setting": "Mus musculus [2]", "result": 30, "unit": "mg/kg"}, {"measurement": "ED90", "setting": "Mus musculus [2]", "result": 58, "unit": "mg/kg"}, {"measurement": "EC50", "setting": "Plasmodium falciparum", "result": 310, "unit": "nM"}, {"measurement": "Selectivity", "setting": "[1]", "result": 110}]}
{"molecule": "C1CCCCCC2(CCCCC1)OOCCCOO2", "values": [{"measurement": "EC50", "setting": "FM3A", "result": 8000, "unit": "nM"}, {"measurement": "ED90", "setting": "Mus musculus [3]", "result": 40, "unit": "mg/kg"}, {"measurement": "ED50", "setting": "Mus musculus [2]", "result": 12, "unit": "mg/kg"}, {"measurement": "ED90", "setting": "Mus musculus [2]", "result": 20, "unit": "mg/kg"}, {"measurement": "EC50", "setting": "Plasmodium falciparum", "result": 25, "unit": "nM"}, {"measurement": "ED50", "setting": "Mus musculus [4]", "result": 20, "unit": "mg/kg"}, {"measurement": "Selectivity", "setting": "[1]", "result": 320}]}
{"molecule": "C[C@@H]1CC[C@H]2[C@@H](C)C(=O)O[C@@H]3O[C@@]4(C)CC[C@@H]1[C@]32OO4", "note": "[ARTEMISININ]", "values": [{"measurement": "ED90", "setting": "Mus musculus [3]", "result": 89, "unit": "mg/kg"}, {"measurement": "ED50", "setting": "Mus musculus [2]", "result": 5, "unit": "mg/kg"}, {"measurement": "ED90", "setting": "Mus musculus [2]", "result": 32, "unit": "mg/kg"}, {"measurement": "EC50", "setting": "Plasmodium falciparum", "result": 10, "unit": "nM"}, {"measurement": "ED50", "setting": "Mus musculus [4]", "result": 13, "unit": "mg/kg"}, {"measurement": "Selectivity", "setting": "[1]", "result": 1000}]}
{"molecule": "C1CCCCCC2(CCCCC1)OOCCCCOO2", "values": [{"measurement": "EC50", "setting": "FM3A", "result": 17000, "unit": "nM"}, {"measurement": "ED50", "setting": "Mus musculus [2]", "result": 48, "unit": "mg/kg"}, {"measurement": "ED90", "setting": "Mus musculus [2]", "result": 65, "unit": "mg/kg"}, {"measurement": "EC50", "setting": "Plasmodium falciparum", "result": 100, "unit": "nM"}, {"measurement": "Selectivity", "setting": "[1]", "result": 170}]}
